Drawing on ChEMBL document CHEMBL4346684, “Synthesis and structure-bactericidal activity relationships of non-ketolides: 9-Oxime clarithromycin 11,12-cyclic carbonate featured with three-to eight-atom-length spacers at 3-OH” (Eur J Med Chem, 2019), this text covers MIC, MBC and Ratio for three compounds.

Holding throughout (assay type): functional
In assay [1] the test system is Streptococcus pneumoniae. The experiment in a line: Antimicrobial activity against erythromycin-susceptible Streptococcus pneumoniae ATCC 49619 incubated in CAMHB medium for 20 to 24 hrs by two-fold microbroth dilution method.
The subject of assay [2] is Streptococcus pneumoniae. The assay can be described thus: Antimicrobial activity against mef-encoded erythromycin resistant Streptococcus pneumoniae PU09 incubated in CAMHB medium for 20 to 24 hrs by two-fold microbroth dilution method.
In assay [3] the test system is Streptococcus pneumoniae. The experiment in a line: Bactericidal activity against erythromycin-susceptible Streptococcus pneumoniae ATCC 49619 assessed as reduction in colony formation incubated in CAMHB medium for 20 to 24 hrs followed by 24 hrs subculturing in the medium without test compound.
In assay [4] the test system is Streptococcus pneumoniae. The experiment in a line: Ratio of MBC to MIC for erythromycin-susceptible Streptococcus pneumoniae ATCC 49619.
For assay [5], the system named is Streptococcus pneumoniae. The experiment in a line: Bactericidal activity against mef-encoded erythromycin resistant Streptococcus pneumoniae PU09 assessed as reduction in colony formation incubated in CAMHB medium for 20 to 24 hrs followed by 24 hrs subculturing in the medium without test compound.
Assay [6] relates to Streptococcus pyogenes. The experiment in a line: Antimicrobial activity against inducibly erythromycin resistant Streptococcus pyogenes 01-968 expressing i-ermA incubated in CAMHB medium for 20 to 24 hrs by two-fold microbroth dilution method. In general terms: Broth dilution looks for growth in wells or tubes with falling amounts of substance.
The subject of assay [7] is Streptococcus pyogenes. The assay can be described thus: Bactericidal activity against inducibly erythromycin resistant Streptococcus pyogenes 01-968 expressing i-ermA assessed as reduction in colony formation incubated in CAMHB medium for 20 to 24 hrs followed by 24 hrs subculturing in the medium without test compound.
The test system of assay [8] is Streptococcus pyogenes. The assay can be described thus: Ratio of MBC to MIC for inducibly erythromycin resistant Streptococcus pyogenes 01-968 expressing i-ermA.
In assay [9] the test system is Staphylococcus aureus. The assay can be described thus: Antimicrobial activity against constitutively erythromycin resistant and methicillin resistant Staphylococcus aureus PU20 expressing c-ermC incubated in CAMHB medium for 20 hrs by two-fold microbroth dilution method. Conditions: PU20, 20 h. Summed up: (§1)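 Purified fresh Staphylococcus isolate at about 5×10^5 CFU/ml final in CAMHB, 35 °C for 20 h. Each run included ATCC strains and reference antibiotics as QC, plus an antibiotic-free growth control.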

In assay [10] the test system is Staphylococcus aureus. The assay can be described thus: Bactericidal activity against constitutively erythromycin resistant and methicillin-resistant Staphylococcus aureus PU20 expressing c-ermC assessed as reduction in colony formation incubated in CAMHB medium for 20 hrs followed by 24 hrs subculturing in the medium without test compound.
In assay [11] the test system is Staphylococcus aureus. The assay can be described thus: Ratio of MBC to MIC for constitutively erythromycin resistant and methicillin-resistant Staphylococcus aureus PU20 expressing c-ermC.
Assay [12] has as its system Staphylococcus aureus. The assay can be described thus: Antimicrobial activity against inducibly erythromycin-resistant and methicillin resistant Staphylococcus aureus PU32 expressing i-ermA incubated in CAMHB medium for 20 hrs by two-fold microbroth dilution method. The settings on record: PU32, 20 h. In a few lines: as §1
In assay [13] the test system is Staphylococcus aureus. The assay can be described thus: Bactericidal activity against inducibly erythromycin-resistant and methicillin resistant Staphylococcus aureus PU32 expressing i-ermA assessed as reduction in colony formation incubated in CAMHB medium for 20 hrs followed by 24 hrs subculturing in the medium without test compound.
Assay [14] concerns Staphylococcus aureus. The experiment in a line: Ratio of MBC to MIC for inducibly erythromycin-resistant and methicillin resistant Staphylococcus aureus PU32 expressing i-ermA.
In assay [15] the test system is Haemophilus influenzae. The assay can be described thus: Antimicrobial activity against azithromycin-susceptible Haemophilus influenzae ATCC 49247 incubated in HTM broth medium for 20 to 24 hrs by two-fold microbroth dilution method.
Assay [16] deals with Haemophilus influenzae. The assay can be described thus: Bactericidal activity against azithromycin-susceptible Haemophilus influenzae ATCC 49247 assessed as reduction in colony formation incubated in HTM broth medium for 20 to 24 hrs followed by 24 hrs subculturing in the medium without test compound.
Assay [17] relates to Haemophilus influenzae. The experiment in a line: Ratio of MBC to MIC for azithromycin-susceptible Haemophilus influenzae ATCC 49247.
Assay [18] relates to Streptococcus pneumoniae. The experiment in a line: Ratio of MBC to MIC for mef-encoded erythromycin resistant Streptococcus pneumoniae PU09.
For assay [19], the system named is Moraxella catarrhalis. The experiment in a line: Antimicrobial activity against erythromycin-susceptible Moraxella catarrhalis 13L332 incubated in CAMHB medium for 20 hrs by two-fold microbroth dilution method. Conditions: 13L332, 20 h. Summed up:
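Clinical isolates and ATCC strains, purified by plate activation and used fresh; inoculum about 5×10^5 CFU/ml final. Grown in CAMHB at 35 °C for 20 h.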

For assay [20], the system named is Moraxella catarrhalis. The assay can be described thus: Bactericidal activity against erythromycin-susceptible Moraxella catarrhalis 13L332 assessed as reduction in colony formation incubated in CAMHB medium for 20 hrs followed by 24 hrs subculturing in the medium without test compound.
Assay [21] deals with Moraxella catarrhalis. The experiment in a line: Ratio of MBC to MIC for erythromycin-susceptible Moraxella catarrhalis 13L332.

Structures are written as SMILES. Converted amounts (≈) assume the structure as drawn. Where only a bound is given, the exact number is not on record here.

For the compound `CC[C@H]1OC(=O)[C@H](C)[C@@H](OC(=O)CCNCCCc2ccc(-n3ccnc3)cc2)[C@H](C)[C@@H](O[C@@H]2O[C@H](C)C[C@H](N(C)C)[C@H]2O)[C@](C)(OC)C[C@@H](C)/C(=N\OC)[C@H](C)[C@H]2OC(=O)O[C@@]21C`, the MIC in the assay with Streptococcus pneumoniae [1] is 2 mg/L (≈ 2.22 µM); against Streptococcus pneumoniae [2] it was 4 mg/L (≈ 4.44 µM); with Streptococcus pyogenes [6], 16 mg/L (≈ 17.8 µM); with Staphylococcus aureus [9], 64 mg/L (≈ 71.1 µM); in the assay on Staphylococcus aureus [12] it was 64 mg/L (≈ 71.1 µM); against Haemophilus influenzae [15], 256 mg/L (≈ 284 µM). In addition, the MBC with Streptococcus pneumoniae [3] was 4 mg/L (≈ 4.44 µM); in the assay with Streptococcus pneumoniae [5], 8 mg/L (≈ 8.89 µM); with Streptococcus pyogenes [7], 32 mg/L (≈ 35.6 µM); with Staphylococcus aureus [10], above 256 mg/L; with Staphylococcus aureus [13], 128 mg/L (≈ 142 µM); in the assay on Haemophilus influenzae [16] it was 256 mg/L (≈ 284 µM). Further, the Ratio is reported as 2 in the assay on Streptococcus pneumoniae [4]; 2 in the assay on Streptococcus pyogenes [8]; above 4 in the assay with Staphylococcus aureus [11]; 2 in the assay on Staphylococcus aureus [14]; 1 in the assay with Haemophilus influenzae [17].

For `CC[C@H]1OC(=O)[C@H](C)[C@@H](OC(=O)CCNCCCc2cccnc2)[C@H](C)[C@@H](O[C@@H]2O[C@H](C)C[C@H](N(C)C)[C@H]2O)[C@](C)(OC)C[C@@H](C)/C(=N\OC)[C@H](C)[C@H]2OC(=O)O[C@@]21C`, the MIC in the assay on Streptococcus pneumoniae [1] amounted to 1 mg/L (≈ 1.2 µM); in the assay with Streptococcus pneumoniae [2], 2 mg/L (≈ 2.4 µM); in the assay with Streptococcus pyogenes [6] it was 0.5 mg/L (≈ 0.599 µM); against Staphylococcus aureus [9], 256 mg/L (≈ 307 µM); with Staphylococcus aureus [12] it was 32 mg/L (≈ 38.3 µM); with Haemophilus influenzae [15] it was 256 mg/L (≈ 307 µM). For the same compound, the MBC was 8 mg/L (≈ 9.58 µM) with Streptococcus pneumoniae [3]; 4 mg/L (≈ 4.79 µM) with Streptococcus pneumoniae [5]; above 4 mg/L in the assay with Streptococcus pyogenes [7]; above 256 mg/L in the assay with Staphylococcus aureus [10]; above 256 mg/L in the assay with Staphylococcus aureus [13]; 256 mg/L (≈ 307 µM) with Haemophilus influenzae [16]. Also, the Ratio is recorded as 8 in the assay on Streptococcus pneumoniae [4]; 2 in the assay on Streptococcus pneumoniae [18]; above 8 in the assay with Streptococcus pyogenes [8]; above 8 in the assay with Staphylococcus aureus [14]; 1 in the assay on Haemophilus influenzae [17].

As for `CC[C@H]1OC(=O)[C@H](C)[C@@H](OCC#Cc2cncc(NC(=O)c3ccccn3)c2)[C@H](C)[C@@H](O[C@@H]2O[C@H](C)C[C@H](N(C)C)[C@H]2O)[C@](C)(OC)C[C@@H](C)/C(=N\OC)[C@H](C)[C@H]2OC(=O)O[C@@]21C`, the MIC was 4 mg/L (≈ 4.55 µM) with Streptococcus pneumoniae [1]; 4 mg/L (≈ 4.55 µM) against Streptococcus pneumoniae [2]; 16 mg/L (≈ 18.2 µM) in the assay with Streptococcus pyogenes [6]; 256 mg/L (≈ 291 µM) in the assay with Staphylococcus aureus [9]; above 256 mg/L in the assay on Staphylococcus aureus [12]; 8 mg/L (≈ 9.09 µM) in the assay with Moraxella catarrhalis [19]. Besides, the MBC in the assay on Streptococcus pneumoniae [3] was 16 mg/L (≈ 18.2 µM); in the assay on Streptococcus pneumoniae [5], 16 mg/L (≈ 18.2 µM); in the assay with Streptococcus pyogenes [7], 32 mg/L (≈ 36.4 µM); in the assay on Staphylococcus aureus [10] it was above 256 mg/L; in the assay with Staphylococcus aureus [13], above 256 mg/L; with Moraxella catarrhalis [20], 16 mg/L (≈ 18.2 µM). Also, the Ratio in the assay on Streptococcus pneumoniae [4] is 4; in the assay with Streptococcus pyogenes [8], 2; in the assay with Moraxella catarrhalis [21], 2.
